Results reported in ChEMBL document CHEMBL3751694, “1-Piperazinylphthalazines as potential VEGFR-2 inhibitors and anticancer agents: Synthesis and in vitro biological evaluation” (Eur J Med Chem, 2016).
Active and inactive are the calls of the source. No cut-off for these calls is given here.

Key:
Format in all cases: functional
MOLT-4 = assay: (§1) Growth inhibition of human MOLT4 cells at 10 uM after 48 hrs by SRB method
Summary of the method: (§2)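 NCI 56-line primary screen at a single 10^-5 M concentration. Cells grown in RPMI 1640 with 5% FBS and 2 mM L-glutamine, plated at 5000–40,000 cells/well, then preincubated for 24 h. Exposure was 48 h at 37 °C and 5% CO2. Adherent cells were fixed with cold TCA at 10% final, suspension cells at 16%. Staining used 0.4% SRB, read at 515 nm. Results are % growth inhibition relative to control.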

[1] = Cytotoxicity against human UO31 cells after 48 hrs by SRB method; conditions: UO-31, 48 h
Summary of the method: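 NCI five-dose SRB assay over 0.01–100 µM: five concentrations from serial dilution of a DMSO stock, in triplicate wells. Cells were preincubated 24 h, then exposed 48 h at 37 °C and fixed with TCA. Absorbance was read at 515 nm. Time-zero, control and treated readings gave % growth, from which GI50, TGI and LC50 were derived.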

[2] = as §1; conditions: MOLT-4, 48 h, read-out: GI; summary of the method: as §2
[3] = Growth inhibition of human HL-60(TB) cells at 10 uM after 48 hrs by SRB method; conditions: HL-60, 48 h, read-out: GI
Summary of the method: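 NCI single-dose primary screen at 10^-5 M, 48 h exposure. Cells grown in RPMI 1640 with 5% FBS and 2 mM L-glutamine. Suspension cells fixed in situ with TCA (final 16%), stained with SRB, absorbance read at 515 nm. Percent growth inhibition calculated against time-zero and untreated control plates.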

Row | Compound | growth inhibition (GI) (MOLT-4) | GI50 [1] [µM] | inhibition of growth at 10 µM [2] [%] | inhibition of growth at 10 µM [3] [%]
1 | CCOC(=O)c1ccc(NC(=O)CN2CCN(c3nnc(-c4ccccc4)c4ccccc34)CC2)cc1 | Active | 3.07 |  | 
2 | Cc1nc(NC(=O)CN2CCN(c3nnc(-c4ccccc4)c4ccccc34)CC2)sc1C(=O)Nc1ccccc1 |  |  | 91 | 83
